# Experimental data as given in ChEMBL document CHEMBL1165947, “Synthesis and antitumor activity of 2,5-bis(3'-indolyl)-furans and 3,5-bis(3'-indolyl)-isoxazoles, nortopsentin analogues” (Bioorg Med Chem, 2010).
# Legend:
# Format in all cases: functional
# CCRF-CEM = experiment: Growth inhibition of human CCRF-CEM cells
# HL-60(TB) = experiment: Growth inhibition of human HL-60(TB) cells
# Method in brief: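 Values come from the NCI in vitro disease-oriented human tumour cell line screen, not from this lab's propidium iodide assay. GI50 is the concentration giving 50% inhibition of net cell growth, also reported as pGI50, the −log of that molar concentration.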
# K562 = experiment: Growth inhibition of human K562 cells
# [1] = Growth inhibition of human […] cells
# Method in brief: (§1)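 Values come from the NCI in vitro disease-oriented human tumor cell screen. GI50 is the concentration giving 50% growth inhibition of tumor cells; pGI50 is its −log molar form.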
# MOLT-4 = experiment: Growth inhibition of human MOLT4 cells; method in brief: as §1
# SR = experiment: Growth inhibition of human SR cells; method in brief: as §1
# A549 = experiment: Growth inhibition of human A549 cells
# EKVX = experiment: Growth inhibition of human EKVX cells
# HOP-62 = experiment: Growth inhibition of human HOP62 cells
# HOP-92 = experiment: Growth inhibition of human HOP92 cells
# NCI-H226 = experiment: Growth inhibition of human NCI-H226 cells; method in brief: as §1
# NCI-H23 = experiment: Growth inhibition of human NCI-H23 cells; method in brief: as §1
# NCI-H322M = experiment: Growth inhibition of human NCI-H322M cells; method in brief: as §1
# NCI-H460 = experiment: Growth inhibition of human NCI-H460 cells; method in brief: as §1
# NCI-H522 = experiment: Growth inhibition of human NCI-H522 cells; method in brief: as §1
# COLO 205 = experiment: Growth inhibition of human COLO205 cells
# HCT-116 = experiment: Growth inhibition of human HCT116 cells
# HCT-15 = experiment: Growth inhibition of human HCT15 cells
# HT-29 = experiment: Growth inhibition of human HT-29 cells
# KM12 = experiment: Growth inhibition of human KM12 cells
# SW-620 = experiment: Growth inhibition of human SW620 cells; method in brief: as §1
# SF-268 = experiment: Growth inhibition of human SF268 cells; method in brief: as §1
# SF-295 = experiment: Growth inhibition of human SF295 cells; method in brief: as §1
# SF-539 = experiment: Growth inhibition of human SF539 cells; method in brief: as §1
# SNB-19 = experiment: Growth inhibition of human SNB19 cells; method in brief: as §1
# SNB-75 = experiment: Growth inhibition of human SNB75 cells; method in brief: as §1
# U-251 = experiment: Growth inhibition of human U251 cells; method in brief: as §1
# LOX IMVI = experiment: Growth inhibition of human LOXIMVI cells
# Malme-3M = experiment: Growth inhibition of human MALME-3M cells; method in brief: as §1
# M14 = experiment: Growth inhibition of human M14 cells
# SK-MEL-2 = experiment: Growth inhibition of human SK-MEL-2 cells; method in brief: as §1
# SK-MEL-28 = experiment: Growth inhibition of human SK-MEL-28 cells; method in brief: as §1
# SK-MEL-5 = experiment: Growth inhibition of human SK-MEL-5 cells; method in brief: as §1
# UACC-257 = experiment: Growth inhibition of human UACC257 cells; method in brief: as §1
# UACC-62 = experiment: Growth inhibition of human UACC62 cells; method in brief: as §1
# IGROV-1 = experiment: Growth inhibition of human IGROV1 cells
# OVCAR-3 = experiment: Growth inhibition of human OVCAR-3 cells; method in brief: as §1
# OVCAR-4 = experiment: Growth inhibition of human OVCAR4 cells; method in brief: as §1
# OVCAR-5 = experiment: Growth inhibition of human OVCAR5 cells; method in brief: as §1
# OVCAR-8 = experiment: Growth inhibition of human OVCAR8 cells; method in brief: as §1
# SK-OV-3 = experiment: Growth inhibition of human SKOV3 cells; method in brief: as §1
# NCI/ADR-RES = experiment: Growth inhibition of human NCI/ADR-RES cells; method in brief: as §1
smiles,measurement,setting,value
COc1ccc2c(c1)c(-c1ccc(-c3cn(C)c4ccc(OC)cc34)o1)cn2C,GI50,CCRF-CEM,6.46 µM
same,GI50,HL-60(TB),1.98 µM
same,GI50,K562,2.86 µM
same,GI50,[1],2.25 µM
same,GI50,MOLT-4,> 100 µM
same,GI50,SR,1.63 µM
same,GI50,A549,18.4 µM
same,GI50,EKVX,5.48 µM
same,GI50,HOP-62,> 100 µM
same,GI50,HOP-92,1.03 µM
same,GI50,NCI-H226,23.6 µM
same,GI50,NCI-H23,17.3 µM
same,GI50,NCI-H322M,> 100 µM
same,GI50,NCI-H460,9.89 µM
same,GI50,NCI-H522,3.42 µM
same,GI50,COLO 205,5.13 µM
same,GI50,HCT-116,8.8 µM
same,GI50,HCT-15,4.22 µM
same,GI50,HT-29,22 µM
same,GI50,KM12,2.73 µM
same,GI50,SW-620,4.55 µM
same,GI50,SF-268,9.25 µM
same,GI50,SF-295,13.4 µM
same,GI50,SF-539,2.47 µM
same,GI50,SNB-19,29.8 µM
same,GI50,SNB-75,13.6 µM
same,GI50,U-251,3.66 µM
same,GI50,LOX IMVI,10.4 µM
same,GI50,Malme-3M,52.8 µM
same,GI50,M14,32.9 µM
same,GI50,SK-MEL-2,2.13 µM
same,GI50,SK-MEL-28,14 µM
same,GI50,SK-MEL-5,10.4 µM
same,GI50,UACC-257,27 µM
same,GI50,UACC-62,3.81 µM
same,GI50,IGROV-1,29.6 µM
same,GI50,OVCAR-3,8.51 µM
same,GI50,OVCAR-4,2.06 µM
same,GI50,OVCAR-5,2.79 µM
same,GI50,OVCAR-8,8.02 µM
same,GI50,SK-OV-3,> 100 µM
same,GI50,NCI/ADR-RES,2.37 µM
